From ChEMBL document CHEMBL2407075, “Sulphonamido-quinoxalines: search for anticancer agent” (Eur J Med Chem, 2013)

Tests used:
Assay type in all cases: functional
DU-145 = assay: Growth inhibition of human DU145 cells at 10 uM after 48 hrs by sulforhodamine B assay; details: DU-145, 48 h, read-out: GI
Summary of the method: (§1)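 Single-dose NCI-60 prescreen at 10 µM for 48 h at 37 °C and 5% CO2, using cells grown in RPMI 1640 with 5% FBS and 2 mM glutamine. Protein was measured by SRB after TCA fixation: 10% final for adherent lines, 16% for suspension lines. Absorbance was read at 515 nm. Percent growth inhibition was obtained by subtracting percent growth from 100.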

SF-295 = assay: Growth inhibition of human SF295 cells at 10 uM after 48 hrs by sulforhodamine B assay; details: SF-295, 48 h, read-out: GI
Summary of the method: (§2)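 Single-dose screen at 10 µM across the NCI 60 panel. Cells in RPMI 1640 with 5% FBS and 2 mM L-glutamine, plated at 5000–40,000/well and preincubated 24 h at 37 °C, 5% CO2. Drug in DMSO, 48 h exposure. Fixed with TCA, stained with SRB, A515 read. Percent growth is taken relative to untreated control, and inhibition is 100 minus growth.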

SR = assay: Growth inhibition of human SR cells at 10 uM after 48 hrs by sulforhodamine B assay; details: read-out: GI; summary of the method: as §2
CCRF-CEM = assay: Growth inhibition of human CCRF-CEM cells at 10 uM after 48 hrs by sulforhodamine B assay; details: read-out: GI; summary of the method: as §1
SN12C = assay: Growth inhibition of human SN12C cells at 10 uM after 48 hrs by sulforhodamine B assay; details: read-out: GI; summary of the method: as §2
786-0 = assay: Growth inhibition of human 786-0 cells at 10 uM after 48 hrs by sulforhodamine B assay; details: 786-0, 48 h, read-out: GI; summary of the method: as §1
LOX IMVI = assay: Growth inhibition of human LOXIMVI cells at 10 uM after 48 hrs by sulforhodamine B assay; details: read-out: GI; summary of the method: as §2
T47D = assay: Growth inhibition of human T47D cells at 10 uM after 48 hrs by sulforhodamine B assay; details: read-out: GI; summary of the method: as §2
OVCAR-5 = assay: Growth inhibition of human OVCAR5 cells at 10 uM after 48 hrs by sulforhodamine B assay; details: OVCAR-5, 48 h, read-out: GI; summary of the method: as §2
[1] = Growth inhibition of human EKVX cells at 10 uM after 48 hrs by sulforhodamine B assay; details: read-out: GI
Summary of the method: (§3)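 NCI-60 one-dose primary screen at a single 10 µM concentration. Cells in RPMI 1640 with 5% FBS, preincubated 24 h at 37 °C, 5% CO2. Drug exposure 48 h, then TCA fixation, SRB staining and absorbance at 515 nm. Percent growth calculated against time-zero and untreated control wells, then converted to percent growth inhibition.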

HOP-62 = assay: Growth inhibition of human HOP62 cells at 10 uM after 48 hrs by sulforhodamine B assay; details: HOP-62, 48 h, read-out: GI; summary of the method: as §3
NCI-H460 = assay: Growth inhibition of human NCI-H460 cells at 10 uM after 48 hrs by sulforhodamine B assay; details: NCI-H460, 48 h, read-out: GI; summary of the method: as §2
M14 = assay: Growth inhibition of human M14 cells at 10 uM after 48 hrs by sulforhodamine B assay; details: M14, 48 h, read-out: GI; summary of the method: as §2
NCI-H322M = assay: Growth inhibition of human NCI-H322M cells at 10 uM after 48 hrs by sulforhodamine B assay; details: read-out: GI; summary of the method: as §2
CAKI-1 = assay: Growth inhibition of human CAKI-1 cells at 10 uM after 48 hrs by sulforhodamine B assay; details: CAKI-1, 48 h, read-out: GI; summary of the method: as §1
RXF 393 = assay: Growth inhibition of human RXF393 cells at 10 uM after 48 hrs by sulforhodamine B assay; details: RXF 393, 48 h, read-out: GI; summary of the method: as §2
MOLT-4 = assay: Growth inhibition of human MOLT4 cells at 10 uM after 48 hrs by sulforhodamine B assay; details: MOLT-4, 48 h, read-out: GI; summary of the method: as §2
HL-60(TB) = assay: Growth inhibition of human HL-60(TB) cells at 10 uM after 48 hrs by sulforhodamine B assay; details: HL-60, 48 h, read-out: GI
Summary of the method: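 Single-dose NCI-60 primary screen at 10 µM, 48 h exposure, SRB read-out. Growth percentage of treated versus untreated cells was recorded and given as percent inhibition by subtraction.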

SK-OV-3 = assay: Growth inhibition of human SKOV3 cells at 10 uM after 48 hrs by sulforhodamine B assay; details: SK-OV-3, 48 h, read-out: GI; summary of the method: as §2
IGROV-1 = assay: Growth inhibition of human IGROV1 cells at 10 uM after 48 hrs by sulforhodamine B assay; details: IGROV-1, 48 h, read-out: GI; summary of the method: as §2
KM12 = assay: Growth inhibition of human KM12 cells at 10 uM after 48 hrs by sulforhodamine B assay; details: KM12, 48 h, read-out: GI; summary of the method: as §2
MDA-MB-231 = assay: Growth inhibition of human MDA-MB-231 cells at 10 uM after 48 hrs by sulforhodamine B assay; details: MDA-MB-231, 48 h, read-out: GI; summary of the method: as §2
MDA-MB-435 = assay: Growth inhibition of human MDA-MB-435 cells at 10 uM after 48 hrs by sulforhodamine B assay; details: MDA-MB-435, 48 h, read-out: GI; summary of the method: as §2
TK-10 = assay: Growth inhibition of human TK10 cells at 10 uM after 48 hrs by sulforhodamine B assay; details: TK-10, 48 h, read-out: GI; summary of the method: as §2
PC-3 = assay: Growth inhibition of human PC3 cells at 10 uM after 48 hrs by sulforhodamine B assay; details: PC-3, 48 h, read-out: GI; summary of the method: as §2
SNB-19 = assay: Growth inhibition of human SNB19 cells at 10 uM after 48 hrs by sulforhodamine B assay; details: SNB-19, 48 h, read-out: GI; summary of the method: as §2

O=S(=O)(Nc1cccc2ccccc12)c1ccc2nc(-c3ccccc3)c(-c3ccccc3)nc2c1
inhibition of growth at 10 µM (DU-145): 10.9% | inhibition of growth at 10 µM (SF-295): 3.88% | inhibition of growth at 10 µM (SR): 81.1% | inhibition of growth at 10 µM (CCRF-CEM): 58.3% | inhibition of growth at 10 µM (SN12C): 8.87% | inhibition of growth at 10 µM (786-0): 4.34% | inhibition of growth at 10 µM (LOX IMVI): 32.9% | inhibition of growth at 10 µM (T47D): 49.4% | inhibition of growth at 10 µM (OVCAR-5): 2.98% | inhibition of growth at 10 µM [1]: 71.2% | inhibition of growth at 10 µM (HOP-62): 2.24% | inhibition of growth at 10 µM (NCI-H460): 23.6% | inhibition of growth at 10 µM (M14): 2.23% | inhibition of growth at 10 µM (NCI-H322M): 22.2% | inhibition of growth at 10 µM (CAKI-1): 3.34% | inhibition of growth at 10 µM (RXF 393): 48.6% | inhibition of growth at 10 µM (MOLT-4): 47.8% | inhibition of growth at 10 µM (HL-60(TB)): 71% | inhibition of growth at 10 µM (SK-OV-3): 5.86% | inhibition of growth at 10 µM (IGROV-1): 1.78% | inhibition of growth at 10 µM (KM12): 29.9% | inhibition of growth at 10 µM (MDA-MB-231): 38.7% | inhibition of growth at 10 µM (MDA-MB-435): 20.4% | inhibition of growth at 10 µM (TK-10): 6.34% | inhibition of growth at 10 µM (PC-3): 41.8% | inhibition of growth at 10 µM (SNB-19): 9.78%

NC(=S)NNS(=O)(=O)c1ccc2nc(-c3ccccc3)c(-c3ccccc3)nc2c1
inhibition of growth at 10 µM (DU-145): 2.73% | inhibition of growth at 10 µM (SF-295): 8.92% | inhibition of growth at 10 µM (SR): 50% | inhibition of growth at 10 µM (CCRF-CEM): 35.8% | inhibition of growth at 10 µM (SN12C): 6.98% | inhibition of growth at 10 µM (786-0): 2.34% | inhibition of growth at 10 µM (LOX IMVI): 11.2% | inhibition of growth at 10 µM (T47D): 42.6% | inhibition of growth at 10 µM (OVCAR-5): 4.85% | inhibition of growth at 10 µM [1]: 23.7% | inhibition of growth at 10 µM (HOP-62): 38.7% | inhibition of growth at 10 µM (NCI-H460): 15.6% | inhibition of growth at 10 µM (M14): 4.23% | inhibition of growth at 10 µM (NCI-H322M): 2.92% | inhibition of growth at 10 µM (CAKI-1): 2.94% | inhibition of growth at 10 µM (RXF 393): 29.2% | inhibition of growth at 10 µM (MOLT-4): 28.1% | inhibition of growth at 10 µM (HL-60(TB)): 40.6% | inhibition of growth at 10 µM (SK-OV-3): 5.98% | inhibition of growth at 10 µM (IGROV-1): 8.83% | inhibition of growth at 10 µM (KM12): 15.9% | inhibition of growth at 10 µM (MDA-MB-231): 17.6% | inhibition of growth at 10 µM (MDA-MB-435): 11.1% | inhibition of growth at 10 µM (TK-10): 2.74% | inhibition of growth at 10 µM (PC-3): 34.6% | inhibition of growth at 10 µM (SNB-19): 14.8%

O=C(NS(=O)(=O)c1ccc2nc(-c3ccccc3)c(-c3ccccc3)nc2c1)c1ccccc1
inhibition of growth at 10 µM (DU-145): 6.85% | inhibition of growth at 10 µM (SF-295): 21% | inhibition of growth at 10 µM (SR): 71.1% | inhibition of growth at 10 µM (CCRF-CEM): 41.3% | inhibition of growth at 10 µM (SN12C): 17.4% | inhibition of growth at 10 µM (786-0): 16.5% | inhibition of growth at 10 µM (LOX IMVI): 20.5% | inhibition of growth at 10 µM (T47D): 57.5% | inhibition of growth at 10 µM (OVCAR-5): 8.43% | inhibition of growth at 10 µM [1]: 26.5% | inhibition of growth at 10 µM (HOP-62): 2.87% | inhibition of growth at 10 µM (NCI-H460): 32% | inhibition of growth at 10 µM (M14): 2.45% | inhibition of growth at 10 µM (NCI-H322M): 20.9% | inhibition of growth at 10 µM (CAKI-1): 7.22% | inhibition of growth at 10 µM (RXF 393): 39.1% | inhibition of growth at 10 µM (MOLT-4): 44.9% | inhibition of growth at 10 µM (HL-60(TB)): 49.4% | inhibition of growth at 10 µM (SK-OV-3): 12.8% | inhibition of growth at 10 µM (IGROV-1): 16.5% | inhibition of growth at 10 µM (KM12): 21% | inhibition of growth at 10 µM (MDA-MB-231): 28.5% | inhibition of growth at 10 µM (MDA-MB-435): 12.9% | inhibition of growth at 10 µM (TK-10): 2.54% | inhibition of growth at 10 µM (PC-3): 41.9% | inhibition of growth at 10 µM (SNB-19): 22%
